Laboratory results from ChEMBL document CHEMBL4190408 (J Med Chem, 2018).
Converted amounts (≈) assume the structure as drawn. Blank lines part the entries; values can stand above or below the molecule they belong to. The source made the active and inactive calls. The calls are words filed in the database; no cut-off is given here.

Columns and labels:
Salmonella typhimurium [1] = test: Genotoxicity in Salmonella typhimurium TA1537 up to 1000 uM after 2 days in presence or absence of liver S9 fraction by Ames test; format: toxicity, organism-based; details: salmonella enterica subsp. enterica serovar typhimurium, s9, 48 h
Summary of the method: (§1)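 MiniAMES (MPF format) with Salmonella typhimurium TA98, TA100 and TA1537, with and without S9 metabolic activation. 2-day incubation, top concentration 1000 µM.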

Salmonella typhimurium [2] = test: Genotoxicity in Salmonella typhimurium TA98 up to 1000 uM after 2 days in presence or absence of liver S9 fraction by Ames test; format: toxicity, organism-based; details: salmonella enterica subsp. enterica serovar typhimurium, s9, 48 h; summary of the method: as §1
Salmonella typhimurium [3] = test: Genotoxicity in Salmonella typhimurium TA100 up to 1000 uM after 2 days in presence or absence of liver S9 fraction by Ames test; format: toxicity, organism-based; details: salmonella enterica subsp. enterica serovar typhimurium, s9, 48 h; summary of the method: as §1
[4] = biological target: Phosphatidylinositol 4-kinase type 2-alpha (Homo sapiens) (UniProt Q9BTU6); test: Inhibition of recombinant human full length GST-tagged PI4K2alpha expressed in insect cells at 10 uM
Phosphatidylinositol 4-kinase type 2-alpha (Homo sapiens), sequence (Q9BTU6 whole entry): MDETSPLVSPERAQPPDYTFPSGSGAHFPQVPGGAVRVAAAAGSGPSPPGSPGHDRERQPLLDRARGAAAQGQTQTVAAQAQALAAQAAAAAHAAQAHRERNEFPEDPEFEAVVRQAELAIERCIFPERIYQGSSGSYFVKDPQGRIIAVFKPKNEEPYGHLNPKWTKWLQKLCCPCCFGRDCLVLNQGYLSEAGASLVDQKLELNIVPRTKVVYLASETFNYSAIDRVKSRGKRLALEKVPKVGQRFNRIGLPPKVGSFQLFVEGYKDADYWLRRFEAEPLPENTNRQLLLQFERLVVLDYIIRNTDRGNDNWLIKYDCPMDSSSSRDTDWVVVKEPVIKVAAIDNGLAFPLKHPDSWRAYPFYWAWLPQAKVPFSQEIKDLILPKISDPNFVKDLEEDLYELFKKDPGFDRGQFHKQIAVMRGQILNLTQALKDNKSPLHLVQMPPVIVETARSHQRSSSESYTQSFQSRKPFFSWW

[5] = biological target: Phosphatidylinositol 4-kinase type 2-beta (Homo sapiens) (UniProt Q8TCG2); test: Inhibition of recombinant human full length GST-tagged PI4K2beta expressed in insect cells at 10 uM
Phosphatidylinositol 4-kinase type 2-beta (Homo sapiens), sequence (Q8TCG2 whole entry): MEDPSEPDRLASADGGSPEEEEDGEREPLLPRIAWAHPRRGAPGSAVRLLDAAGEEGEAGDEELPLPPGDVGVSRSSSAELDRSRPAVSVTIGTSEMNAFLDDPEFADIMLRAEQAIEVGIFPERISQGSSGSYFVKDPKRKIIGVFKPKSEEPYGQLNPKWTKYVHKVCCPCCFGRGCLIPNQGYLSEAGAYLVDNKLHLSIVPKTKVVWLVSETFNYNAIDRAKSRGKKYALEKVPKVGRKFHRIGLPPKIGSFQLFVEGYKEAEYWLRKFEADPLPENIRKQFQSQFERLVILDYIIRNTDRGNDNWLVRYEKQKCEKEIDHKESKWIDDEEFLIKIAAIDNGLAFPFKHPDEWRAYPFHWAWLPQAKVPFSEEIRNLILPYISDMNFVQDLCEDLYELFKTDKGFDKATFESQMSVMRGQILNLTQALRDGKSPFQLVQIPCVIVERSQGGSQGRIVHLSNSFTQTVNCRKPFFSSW

[6] = biological target: Phosphatidylinositol 4-kinase alpha (Homo sapiens) (UniProt P42356); test: Inhibition of PI4K3alpha (unknown origin) at 10 uM
Phosphatidylinositol 4-kinase alpha (Homo sapiens), sequence (P42356 whole entry, looked up): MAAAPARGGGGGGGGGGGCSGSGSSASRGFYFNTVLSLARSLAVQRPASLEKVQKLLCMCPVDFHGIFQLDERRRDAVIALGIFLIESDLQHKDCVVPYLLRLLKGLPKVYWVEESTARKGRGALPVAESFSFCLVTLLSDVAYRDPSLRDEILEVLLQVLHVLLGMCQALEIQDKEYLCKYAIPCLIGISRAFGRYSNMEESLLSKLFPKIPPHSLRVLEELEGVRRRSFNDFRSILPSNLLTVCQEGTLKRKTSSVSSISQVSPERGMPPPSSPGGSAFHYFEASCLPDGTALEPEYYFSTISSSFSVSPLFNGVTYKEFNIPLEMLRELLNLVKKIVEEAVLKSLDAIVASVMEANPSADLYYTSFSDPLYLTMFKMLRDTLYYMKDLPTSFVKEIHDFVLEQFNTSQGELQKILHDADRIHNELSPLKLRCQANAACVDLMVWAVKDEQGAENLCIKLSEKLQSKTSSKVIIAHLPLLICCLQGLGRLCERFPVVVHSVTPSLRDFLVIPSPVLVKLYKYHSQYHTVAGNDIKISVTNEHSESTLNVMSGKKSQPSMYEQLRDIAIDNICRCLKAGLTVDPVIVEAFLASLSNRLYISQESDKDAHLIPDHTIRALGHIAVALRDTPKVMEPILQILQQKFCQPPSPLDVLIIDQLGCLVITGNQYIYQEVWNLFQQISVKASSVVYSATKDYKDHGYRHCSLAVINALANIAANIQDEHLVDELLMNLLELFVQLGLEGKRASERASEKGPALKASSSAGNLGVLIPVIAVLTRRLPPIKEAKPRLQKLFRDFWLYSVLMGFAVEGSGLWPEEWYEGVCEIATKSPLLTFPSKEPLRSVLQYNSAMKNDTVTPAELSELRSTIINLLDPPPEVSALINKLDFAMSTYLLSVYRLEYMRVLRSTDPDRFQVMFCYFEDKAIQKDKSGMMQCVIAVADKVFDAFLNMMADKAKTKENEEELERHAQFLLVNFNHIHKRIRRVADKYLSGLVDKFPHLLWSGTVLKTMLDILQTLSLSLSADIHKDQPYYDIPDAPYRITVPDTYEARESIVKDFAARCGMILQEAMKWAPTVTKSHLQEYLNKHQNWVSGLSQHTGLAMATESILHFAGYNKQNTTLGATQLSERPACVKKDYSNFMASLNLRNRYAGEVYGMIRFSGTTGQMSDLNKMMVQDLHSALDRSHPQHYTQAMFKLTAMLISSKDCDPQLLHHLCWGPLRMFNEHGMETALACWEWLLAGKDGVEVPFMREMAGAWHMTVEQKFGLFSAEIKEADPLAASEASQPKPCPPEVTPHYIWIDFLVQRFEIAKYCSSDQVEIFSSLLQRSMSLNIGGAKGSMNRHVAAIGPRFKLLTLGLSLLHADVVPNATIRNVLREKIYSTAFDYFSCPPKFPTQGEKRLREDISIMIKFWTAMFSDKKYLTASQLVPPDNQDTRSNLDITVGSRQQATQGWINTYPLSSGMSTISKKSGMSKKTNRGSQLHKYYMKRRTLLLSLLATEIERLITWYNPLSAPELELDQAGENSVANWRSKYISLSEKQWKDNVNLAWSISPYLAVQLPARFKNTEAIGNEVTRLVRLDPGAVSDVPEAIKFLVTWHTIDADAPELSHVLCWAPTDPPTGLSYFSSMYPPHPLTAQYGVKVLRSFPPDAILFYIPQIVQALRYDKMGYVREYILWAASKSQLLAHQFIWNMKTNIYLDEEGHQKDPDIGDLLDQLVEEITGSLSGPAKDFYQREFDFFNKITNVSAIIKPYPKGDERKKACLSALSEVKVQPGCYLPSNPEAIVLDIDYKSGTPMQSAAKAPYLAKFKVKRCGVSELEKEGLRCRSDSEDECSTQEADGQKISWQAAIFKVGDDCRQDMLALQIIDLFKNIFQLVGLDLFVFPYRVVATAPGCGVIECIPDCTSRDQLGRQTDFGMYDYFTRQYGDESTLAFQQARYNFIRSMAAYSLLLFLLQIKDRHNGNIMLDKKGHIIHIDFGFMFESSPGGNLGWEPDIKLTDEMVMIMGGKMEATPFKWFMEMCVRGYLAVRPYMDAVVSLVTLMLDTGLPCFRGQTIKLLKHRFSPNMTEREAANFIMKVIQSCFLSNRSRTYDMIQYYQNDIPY

[7] = Fraction unbound in mouse blood; format: ADME, tissue-based
[8] = Apparent clearance in Balb/c mouse at 10 mg/kg, po after 1 hr; format: ADME, organism-based; details: in vivo
Mus musculus [9] = test: Unbound AUC (infinity) in Balb/c mouse at 10 mg/kg, po after 1 hr; format: ADME, organism-based; details: in vivo
Mus musculus [10] = test: Unbound Cmax in Balb/c mouse at 10 mg/kg, po after 1 hr; format: ADME, organism-based; details: in vivo
Mus musculus [11] = test: (§2) Clearance in Balb/c mouse at 1 mg/kg, iv; format: ADME, organism-based; details: in vivo
Summary of the method: (§3)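 Intravenous PK in male Balb/C mice, n=3, at 1 mpk. Vehicle was 30% DMA or 15% NMP, depending on the compound.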

Mus musculus [12] = test: Unbound AUC in Balb/c mouse at 1 mg/kg, iv; format: ADME, organism-based; details: in vivo; summary of the method: as §3
Mus musculus [13] = test: (§4) Half life in Balb/c mouse at 1 mg/kg, iv; format: ADME, organism-based; details: in vivo; summary of the method: as §3
Mus musculus [14] = test: (§5) Volume of distribution at steady state in Balb/c mouse at 1 mg/kg, iv; format: ADME, organism-based; details: in vivo; summary of the method: as §3
Mus musculus [15] = test: (§6) Oral bioavailability in Balb/c mouse at 10 mg/kg after 1 hr; format: ADME, organism-based; details: in vivo, 1 h
Summary of the method: (§7)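 Male Balb/C mice, n=3. Oral dose of 10 mpk as a homogeneous suspension of crystalline solid in 0.1% Tween 80, 0.1% silicone antifoam, 1% methylcellulose (400 cps) in water. I.v. dose of 1 mpk in 30% DMA or 15% NMP, depending on the compound. Bioavailability was extrapolated from the i.v./p.o. experiments.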

[16] = Apparent clearance in Balb/c mouse at 30 mg/kg, po after 1 hr; format: ADME, organism-based; details: in vivo
[17] = Unbound Tmax in Balb/c mouse at 10 to 100 mg/kg, po; format: ADME, organism-based; details: in vivo, read-out: fTmax
Mus musculus [18] = test: Unbound AUC (infinity) in Balb/c mouse at 30 mg/kg, po after 1 hr; format: ADME, organism-based; details: in vivo
Mus musculus [19] = test: Unbound Cmax in Balb/c mouse at 30 mg/kg, po after 1 hr; format: ADME, organism-based; details: in vivo
[20] = Apparent clearance in Balb/c mouse at 100 mg/kg, po after 1 hr; format: ADME, organism-based; details: in vivo
Mus musculus [21] = test: Unbound AUC (infinity) in Balb/c mouse at 100 mg/kg, po after 1 hr; format: ADME, organism-based; details: in vivo
Mus musculus [22] = test: Unbound Cmax in Balb/c mouse at 100 mg/kg, po after 1 hr; format: ADME, organism-based; details: in vivo
Mus musculus [23] = test: Immunosuppressive activity in Balb/c mouse assessed as inhibition of anti-CD3-mediated T-cell activation by measuring IFNgamma release in plasma at 1 mg/kg, po pretreated for 30 mins followed by anti-CD3 stimulation measured after 180 mins by ELISA relative to control; format: functional
Summary of the method: (§8)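 Balb/C mice (n=8 per group) were dosed orally with 1, 10 or 100 mpk in 0.1% Tween 80, 0.1% silicone antifoam, 1% methylcellulose (400 cps) vehicle, before anti-CD3 challenge. IFNγ release (pg/ml) was measured over a time course. Percent inhibition is the mean (±SEM) relative to the vehicle-treated positive control.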

Mus musculus [24] = test: Immunosuppressive activity in Balb/c mouse assessed as inhibition of anti-CD3-mediated T-cell activation by measuring IFNgamma release in plasma at 10 mg/kg, po pretreated for 30 mins followed by anti-CD3 stimulation measured after 180 mins by ELISA relative to control; format: functional; summary of the method: as §8
Mus musculus [25] = test: Immunosuppressive activity in Balb/c mouse assessed as inhibition of anti-CD3-mediated T-cell activation by measuring IFNgamma release in plasma at 100 mg/kg, po pretreated for 30 mins followed by anti-CD3 stimulation measured after 180 mins by ELISA relative to control; format: functional; summary of the method: as §8
Mus musculus [26] = test: Immunosuppressive activity in po dosed Balb/c mouse assessed as inhibition of anti-CD3-mediated T-cell activation by measuring IFNgamma release in plasma pretreated for 30 mins followed by anti-CD3 stimulation measured after 180 mins by ELISA; format: functional, organism-based; summary of the method: as §8
Mus musculus [27] = test: (§9) Inhibition of allograft rejection in Balb/c mouse heterotopic cardiac transplantation model using C57BL/6 as cardiac donor assessed as long-term graft survival rate by measuring cardiac allograft function by daily palpitation at 100 mg/kg administered via oral gavage as qd for 28 days relative to control; format: functional; details: 672 h
Mus musculus [28] = test: as §9, with “measured after treatment withdrawal” for “relative to control”; format: functional, organism-based
Mus musculus [29] = test: Immunosuppressive activity in OXA-induced Balb/c mouse T-cell dependent model of antibody response assessed as inhibition of IgG1 production in serum at 100 mg/kg, po qd pretreated for 30 mins followed by OXA challenge measured on day 7 post dose by ELISA; format: functional, organism-based
Mus musculus [30] = test: Immunosuppressive activity in OXA-induced Balb/c mouse T-cell dependent model of antibody response assessed as inhibition of IgG1 production in serum at 100 mg/kg, po qd pretreated for 30 mins followed by OXA challenge measured on day 14 post dose by ELISA; format: functional, organism-based
Salmonella typhimurium [31] = test: Genotoxicity in Salmonella typhimurium TA1537 up to 1667 ug/plate in presence or absence of liver S9 fraction by Ames test; format: toxicity, organism-based; details: salmonella enterica subsp. enterica serovar typhimurium
Summary of the method: (§10)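 Three-strain bacterial miniAMES with TA1537, TA98 and TA100, with and without S9 activation. Top concentrations 500 and 1667 µg.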

Salmonella typhimurium [32] = test: Genotoxicity in Salmonella typhimurium TA98 up to 1667 ug/plate in presence or absence of liver S9 fraction by Ames test; format: toxicity, organism-based; details: salmonella enterica subsp. enterica serovar typhimurium; summary of the method: as §10
Salmonella typhimurium [33] = test: Genotoxicity in Salmonella typhimurium TA100 up to 1667 ug/plate in presence or absence of liver S9 fraction by Ames test; format: toxicity, organism-based; details: salmonella enterica subsp. enterica serovar typhimurium; summary of the method: as §10
[34] = biological target: Voltage-gated inwardly rectifying potassium channel KCNH2 (Homo sapiens, UniProt Q12809)
Voltage-gated inwardly rectifying potassium channel KCNH2, sequence (Q12809 whole entry): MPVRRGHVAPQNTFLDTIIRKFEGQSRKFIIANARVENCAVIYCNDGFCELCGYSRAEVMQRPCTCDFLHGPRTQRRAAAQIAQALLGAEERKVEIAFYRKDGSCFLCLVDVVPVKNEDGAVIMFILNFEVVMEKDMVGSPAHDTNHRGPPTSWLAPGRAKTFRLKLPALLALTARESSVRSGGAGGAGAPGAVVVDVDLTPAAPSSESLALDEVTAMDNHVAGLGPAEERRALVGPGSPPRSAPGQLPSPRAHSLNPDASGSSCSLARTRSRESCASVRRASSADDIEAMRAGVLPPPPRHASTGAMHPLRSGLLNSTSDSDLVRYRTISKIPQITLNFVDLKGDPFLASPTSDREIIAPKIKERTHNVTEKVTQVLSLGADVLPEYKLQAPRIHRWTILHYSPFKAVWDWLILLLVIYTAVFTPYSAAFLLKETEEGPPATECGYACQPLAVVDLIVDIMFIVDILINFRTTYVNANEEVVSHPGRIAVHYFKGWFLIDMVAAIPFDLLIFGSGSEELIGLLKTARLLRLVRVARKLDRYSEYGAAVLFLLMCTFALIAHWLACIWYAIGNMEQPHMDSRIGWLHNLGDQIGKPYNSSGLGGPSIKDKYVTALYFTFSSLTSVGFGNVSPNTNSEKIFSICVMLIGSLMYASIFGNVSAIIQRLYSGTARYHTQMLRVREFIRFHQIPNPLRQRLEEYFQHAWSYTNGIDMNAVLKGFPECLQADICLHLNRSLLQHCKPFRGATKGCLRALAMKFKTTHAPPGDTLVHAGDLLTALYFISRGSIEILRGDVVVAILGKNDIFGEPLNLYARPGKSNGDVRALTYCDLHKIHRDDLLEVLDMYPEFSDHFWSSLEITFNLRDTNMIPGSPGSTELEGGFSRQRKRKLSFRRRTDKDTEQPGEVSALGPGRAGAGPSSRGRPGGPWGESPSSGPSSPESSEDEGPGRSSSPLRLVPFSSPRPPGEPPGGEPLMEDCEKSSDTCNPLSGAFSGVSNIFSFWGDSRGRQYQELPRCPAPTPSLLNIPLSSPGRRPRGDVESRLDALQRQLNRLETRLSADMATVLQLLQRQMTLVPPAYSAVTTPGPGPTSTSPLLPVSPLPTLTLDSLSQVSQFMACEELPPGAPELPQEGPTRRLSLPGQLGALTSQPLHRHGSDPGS

Cytochrome P450 3A4 = Cytochrome P450 3A4 (Homo sapiens, UniProt P08684)
Cytochrome P450 3A4, sequence (P08684 whole entry): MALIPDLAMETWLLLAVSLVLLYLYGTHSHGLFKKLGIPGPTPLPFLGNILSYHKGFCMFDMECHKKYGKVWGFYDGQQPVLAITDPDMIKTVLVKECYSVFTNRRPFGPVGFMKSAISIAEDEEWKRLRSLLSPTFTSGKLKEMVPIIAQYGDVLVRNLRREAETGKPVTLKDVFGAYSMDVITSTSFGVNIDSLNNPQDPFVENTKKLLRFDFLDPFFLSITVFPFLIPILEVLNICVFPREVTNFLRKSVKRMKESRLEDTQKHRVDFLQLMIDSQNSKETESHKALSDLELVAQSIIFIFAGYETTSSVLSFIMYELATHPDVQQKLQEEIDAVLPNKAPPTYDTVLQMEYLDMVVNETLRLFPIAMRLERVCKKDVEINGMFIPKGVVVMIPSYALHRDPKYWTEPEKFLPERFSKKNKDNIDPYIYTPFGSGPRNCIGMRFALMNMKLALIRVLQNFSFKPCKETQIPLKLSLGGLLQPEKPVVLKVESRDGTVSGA

in vitro [35] = details: human, liver microsomes
in vitro [36] = details: mouse, liver microsomes
physchem [37] = details: phosphate buffer, pH 7.4
physchem [38] = details: pH 7.4 solution
[39] = Thermodynamic solubility of the compound in pH 7.4 solution after 90 mins by UVLC-MS analysis; format: physicochemical; details: pH 7.4 solution, pH 7.4; read-out: Therm_solubility
[40] = as §2; format: ADME, organism-based; details: Balb/c, in vivo; summary of the method: as §3
[41] = as §4; format: ADME, organism-based; details: Balb/c, in vivo; summary of the method: as §3
[42] = as §5; format: ADME, organism-based; details: Balb/c, in vivo, read-out: Vdss; summary of the method: as §3
[43] = as §6; format: ADME, organism-based; details: Balb/c, in vivo; summary of the method: as §7
Salmonella typhimurium [44] = test: Genotoxicity in Salmonella typhimurium TA1537 up to 2000 uM after 2 days in presence or absence of liver S9 fraction by Ames test; format: toxicity, organism-based; details: salmonella enterica subsp. enterica serovar typhimurium, s9, 48 h
Summary of the method: (§11)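 Ames MPF format with Salmonella typhimurium TA98, TA100, TA1535, TA1537 and E. coli uvrA. Run with and without metabolic activation (S9), 2-day incubation, up to 2000 µM.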

Salmonella typhimurium [45] = test: Genotoxicity in Salmonella typhimurium TA1535 up to 2000 uM after 2 days in presence or absence of liver S9 fraction by Ames test; format: toxicity, organism-based; details: salmonella enterica subsp. enterica serovar typhimurium, s9, 48 h; summary of the method: as §11
Salmonella typhimurium [46] = test: Genotoxicity in Salmonella typhimurium TA98 up to 2000 uM after 2 days in presence or absence of liver S9 fraction by Ames test; format: toxicity, organism-based; details: salmonella enterica subsp. enterica serovar typhimurium, s9, 48 h; summary of the method: as §11
Salmonella typhimurium [47] = test: Genotoxicity in Salmonella typhimurium TA100 up to 2000 uM after 2 days in presence or absence of liver S9 fraction by Ames test; format: toxicity, organism-based; details: salmonella enterica subsp. enterica serovar typhimurium, s9, 48 h; summary of the method: as §11
Escherichia coli = test: Genotoxicity in Escherichia coli uvrA up to 2000 uM after 2 days in presence or absence of liver S9 fraction by Ames test; format: toxicity, organism-based; details: s9, 48 h; summary of the method: as §11
Mus musculus [48] = test: Inhibition of allograft rejection in Balb/c mouse heterotopic cardiac transplantation model using C57BL/6 as cardiac donor assessed as long-term graft survival rate by measuring cardiac allograft function by daily palpitation at 5 mg/kg, po qd for 28 days; format: functional, organism-based; details: in the assay text read “for 14 days” for “for 28 days”
Summary of the method: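 Heterotopic cardiac allografts from C57BL/6 donors into Balb/C recipients. Recipients received 5 mpk as a homogeneous suspension in 0.1% Tween 80, 0.1% silicone antifoam, 1% methylcellulose (400 cps), or vehicle alone, by oral gavage once daily. Survival was compared with vehicle; rejection was indicated when the graft stopped beating.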

Compound: COc1ccc(N)c(C)c1.Cl
Activity (Salmonella typhimurium [1]): Non-Toxic
Activity (Salmonella typhimurium [2]): Non-Toxic
Activity (Salmonella typhimurium [3]): Non-Toxic

Compound: COc1ccc(NC(=O)N2CCN(c3nc(N)nc4scnc34)CC2)cc1
inhibition [4]: inactive
inhibition [5]: inactive
inhibition [6]: inactive
fraction unbound [7]: 0.061
CL/F [8]: 80 mL/min/kg
fAUC (Mus musculus [9]): 0.332 to 0.333 µM·h
fCmax (Mus musculus [10]): 154 nM
CL (Mus musculus [11]): Nd(Insoluble)
fAUC (Mus musculus [12]): Nd(Insoluble)
t1/2 (Mus musculus [13]): Nd(Insoluble)
Vdss (Mus musculus [14]): Nd(Insoluble)
F (Mus musculus [15]): Nd(Insoluble)
CL/F [16]: 112 mL/min/kg
Tmax [17]: 1 h
fAUC (Mus musculus [18]): 0.769 µM·h
fCmax (Mus musculus [19]): 444 nM
CL/F [20]: 86 mL/min/kg
fAUC (Mus musculus [21]): 3.907 µM·h
fCmax (Mus musculus [22]): 967 nM
inhibition in vivo at 1 mg/kg (Mus musculus [23]): 24.6%
inhibition in vivo at 10 mg/kg (Mus musculus [24]): 54.9%
inhibition in vivo at 100 mg/kg (Mus musculus [25]): 87.5%
inhibition (Mus musculus [26]): Dose-dependent effect
survival at 100 mg/kg (Mus musculus [27]): 50%
inhibition (Mus musculus [28]): Active
inhibition (Mus musculus [29]): Active
inhibition (Mus musculus [30]): Active
Activity (Salmonella typhimurium [31]): Non-Toxic
Activity (Salmonella typhimurium [32]): Non-Toxic
Activity (Salmonella typhimurium [33]): Non-Toxic
IC50 [34]: 28 µM
IC50 (Cytochrome P450 3A4): > 20 µM
microsomal CLint at 0.75 h, 3 µM (in vitro [35]): 21 µL/min/mg
microsomal CLint at 0.75 h, 3 µM (in vitro [36]): 15 µL/min/mg
logD at 1.5 h (physchem [37]): 1.85
solubility kinetic at 1.5 h (physchem [38]): 85 µM (≈ 32.8 µg/mL)

solubility thermodynamic at 1.5 h [39]: 110 µM (≈ 45.2 µg/mL)
fraction unbound [7]: 0.09
CL/F [8]: 5.3 mL/min/kg
fAUC (Mus musculus [9]): 6.941 µM·h
fCmax (Mus musculus [10]): 2113 nM
clearance [40]: 5 mL/min/kg
fAUC (Mus musculus [12]): 0.684 µM·h
half-life [41]: 1.4 h
Vd [42]: 0.6 L/kg
bioavailability [43]: 100%
microsomal CLint at 0.75 h, 3 µM (in vitro [35]): 4 µL/min/mg
microsomal CLint at 0.75 h, 3 µM (in vitro [36]): 6 µL/min/mg
logD at 1.5 h (physchem [37]): 1.47
solubility kinetic at 1.5 h (physchem [38]): > 350 µM
Compound: COc1ccc(NC(=O)N2CCN(c3nc(N)nc4c3cnn4C)[C@@H](C)C2)c(C)c1
Activity (Salmonella typhimurium [44]): Non-Toxic
Activity (Salmonella typhimurium [45]): Non-Toxic
Activity (Salmonella typhimurium [46]): Non-Toxic
Activity (Salmonella typhimurium [47]): Non-Toxic
Activity (Escherichia coli): Non-Toxic
Activity (Mus musculus [48]): Active
